Peptide text beside a SMILES is read from it.
Legend:
Type in all cases: physicochemical
[1] = Turbidity measurement of temperature-dependent coacervation
Summary of the method: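 Peptides were dissolved in pure water at various concentrations. Turbidity at 400 nm was followed while the temperature was raised or lowered at 0.5 °C/min starting from 5 °C. Each concentration was run at least three times. Tt was taken as the temperature at which turbidity reached half its maximum.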

[2] = Logarithmic fit of Tt against molar peptide concentration; conditions: pure water
Summary of the method: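 Tt for each peptide was obtained by turbidity at 400 nm in pure water at several concentrations, measured at least three times per concentration. Tt was plotted against the logarithm of molar peptide concentration and fitted as a logarithmic function. C37 was obtained by logarithmic extrapolation to Tt = 37 °C. The concentration needed at 50 °C was computed from formula (1).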

[3] = Scanning electron microscopy of aggregates; conditions: 0.10 mg/mL aqueous solution incubated at 50 °C for 3 h (Figure S6)
Summary of the method: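 Peptide in water at 0.1 mg/mL was incubated at 50 °C for 3 h, dropped on a cover glass and air-dried at 50 °C. The residue was rinsed gently three times with distilled water and air-dried again. Samples were platinum sputter-coated (5 nm) and imaged at 5.00 kV at 500× and 2000× magnification.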

SMILES	coacervation (turbidity change on heating) ([1]; peptide 20–50 mg/mL in pure water, turbidity at 400 nm (Figure S2))	peptide concentration at which coacervation is exhibited / required ([1]; pure water, turbidity at 400 nm, 0.5 °C/min from 5 °C)	concentration required to show coacervation at 50 °C ([2]; calculated with formula (1))	C37 (peptide concentration to attain Tt at 37 °C) ([2]; logarithmic extrapolation of the Tt vs peptide concentration graph)	morphology by SEM [3]
CC(C)[C@H](NC(=O)CNC(=O)[C@@H]1CCCN1C(=O)[C@H](Cc1ccccc1)NC(=O)CNC(=O)[C@@H](NC(=O)CNC(=O)[C@@H]1CCCN1C(=O)[C@H](Cc1ccccc1)NC(=O)CNC(=O)[C@@H](NC(=O)CNC(=O)[C@@H]1CCCN1C(=O)[C@@H](N)Cc1ccccc1)C(C)C)C(C)C)C(=O)NCC(N)=O [F3, H-(FPGVG)3-NH2] (H-FPGVGFPGVGFPGVG-NH2)	no coacervation	–	–	–	–
CC(C)[C@H](NC(=O)CNC(=O)[C@@H]1CCCN1C(=O)[C@H](Cc1ccccc1)NC(=O)CNC(=O)[C@@H](NC(=O)CNC(=O)[C@@H]1CCCN1C(=O)[C@H](Cc1ccccc1)NC(=O)CNC(=O)[C@@H](NC(=O)CNC(=O)[C@@H]1CCCN1C(=O)[C@H](Cc1ccccc1)NC(=O)CNC(=O)[C@@H](NC(=O)CNC(=O)[C@@H]1CCCN1C(=O)[C@H](Cc1ccccc1)NC(=O)CNC(=O)[C@@H](NC(=O)CNC(=O)[C@@H]1CCCN1C(=O)[C@@H](N)Cc1ccccc1)C(C)C)C(C)C)C(C)C)C(C)C)C(=O)NCC(N)=O [F5, H-(FPGVG)5-NH2] (H-FPGVGFPGVGFPGVGFPGVGFPGVG-NH2)	–	at least 20 mg/mL	at least 8.09 mM	11.7 mM	spherical structures were not formed

Source: paper PMC7931394 (ACS Omega, 2021)
